Drawing on PubChem BioAssay AID1448 (The Scripps Research Institute Molecular Screening Center, 2008), this text covers activation for 61 compounds.

Among all 220,000 compounds or so, about 630 (0.29%) were called active. The list comes from a sample in which actives are over-represented; it also holds similar structures and randomly drawn compounds. Values without a mark were called inactive.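 The calls were made as follows: active = activation above its plate's cutoff, the mean activation of the plate's test wells plus 3 SD (cut at about 12% in these data); inactive = the rest.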

Chain of Mucolipin-3 (Homo sapiens) (Q8TDD5 whole entry, looked up): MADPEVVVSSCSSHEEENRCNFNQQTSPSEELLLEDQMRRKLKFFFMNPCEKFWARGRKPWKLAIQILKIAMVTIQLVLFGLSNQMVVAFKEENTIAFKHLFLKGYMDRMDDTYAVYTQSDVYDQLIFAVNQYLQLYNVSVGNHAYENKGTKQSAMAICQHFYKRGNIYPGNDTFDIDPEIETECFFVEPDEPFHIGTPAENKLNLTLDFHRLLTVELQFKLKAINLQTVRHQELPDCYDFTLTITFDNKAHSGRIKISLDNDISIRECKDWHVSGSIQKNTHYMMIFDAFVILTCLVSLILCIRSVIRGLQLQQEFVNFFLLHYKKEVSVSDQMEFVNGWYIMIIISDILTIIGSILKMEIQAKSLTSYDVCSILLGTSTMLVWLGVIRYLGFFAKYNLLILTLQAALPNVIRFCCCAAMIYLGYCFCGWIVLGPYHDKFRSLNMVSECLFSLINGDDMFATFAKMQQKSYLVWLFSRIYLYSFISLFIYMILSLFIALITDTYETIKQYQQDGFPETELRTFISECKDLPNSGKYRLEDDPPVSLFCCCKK

This assay addresses Mucolipin-3 (Homo sapiens) (UniProt Q8TDD5). The experiment in a line: activators of mucolipin-3 cation channel – cell-based, HEK293 TRPML3-YFP, Fluo-8 calcium fluorescence, 3 µM, primary screen (AID 1448).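 Also: 0% = DMSO only wells and 100% = carbachol wells.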 The note with it: at 3 µM, stronger effect = higher value, 100% = the carbachol control signal. The essentials: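 Test system: HEK293 cells stably carrying human TRPML3-YFP; Doses: single dose, 3 µM final nominal compound, 0.3% DMSO final; Schedule: dye loading 1 h 37 °C then 30 min ambient, 125 s read; Technique: Fluo-8 calcium fluorescence; Benchmarks: high control carbachol 87 µM, low control DMSO.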
Regarding `CN(C)c1ccnc2sc(C(=O)c3ccccc3)c(N)c12`, the activation is -0.55%.
Then `CCN(CC)C(=O)CC1(c2ccccc2OC)CCOC(C(C)C)C1` (stereo unspecified), with 17.3% (active); and `O=[N+]([O-])/C=C1\CCCCCN1`, with 0.64%; and `COCc1[nH][nH]c(=O)c1C=Nc1ccc(F)cc1F`, with 0.21%.
`COc1cc(NC(=O)c2cccnc2SC)cc(OC)c1`: the activation is -0.28%.
As to `CCN1CCN(c2nc(Nc3cccc(F)c3)nc(N)c2[N+](=O)[O-])CC1`, the activation was 0.34%.
As for `Cc1cc(NC(=O)CCC(=O)N(CC(=O)NCC2CCCO2)c2ccccc2C)no1` (stereo unspecified), the activation is -0.47%.
`CC(C)Cc1nc(Cl)c(C#N)c2c1CCC2`: the activation is -0.84%.
On to `CCn1c(Cc2ccccc2)nnc1SCC(=O)Nc1ccccc1`, for which the activation was -0.27%.
Then `COc1ccc(-c2noc(CSc3ccc(C)cc3)n2)cc1`, with 0.35%.
For `CCOc1ccc(CN2CCN(Cc3ccc(C)o3)CC2CCO)cc1` (stereo unspecified), the activation is 1.1%.
For the compound `CCC(C)NC(=O)c1ccc(N2CCC3(CC2)OCCO3)c([N+](=O)[O-])c1` (stereo unspecified), the activation was -0.07%.
Consider `COc1ccc(C(=O)N/N=c2\oc3ccccc3cc2C(N)=O)cc1`, for which the activation was 0.85%.
Then `Cc1ccc(C(=O)N2CCN(S(=O)(=O)N3CCOCC3)CC2)cc1`, with 0.24%; and `Cc1sc2nc(CC(N)=O)[nH]c(=O)c2c1-c1ccccc1`, with 0.25%.
Consider `CCOc1cc(/C=C(\C#N)c2nc(-c3cccs3)c(NC(C)=O)s2)ccc1O`, for which the activation is 9.68%.
Take `CCn1c(CSc2nc(C)cc(C)n2)nnc1SCC(N)=O`: the activation was 0.87%.
In the case of `COc1ccc(OC)c(NC(=S)N2CCc3ccccc3C2)c1`, the activation was -0.32%.
Then `CC(NC(=O)C(C)(C)C)C(c1cccs1)N1CCN(Cc2ccccc2)CC1` (stereo unspecified), with -0.4%.
`COc1ccccc1N(CC(=O)N1CCCCC1)S(=O)(=O)c1ccccc1`: the activation is 162% (active).
Then `Cc1cc2nc3c(=O)n(Cc4ccccc4)c(=O)[nH]c3nc2cc1N`, with 23.9% (active).
For `CC1=C(C)CC2C(=O)N(c3cccc4ccccc34)C(=O)C2C1` (stereo unspecified), the activation is 0.86%.
As to `N#C/C(=C/c1ccc(-c2ccccc2[N+](=O)[O-])o1)C(=O)NCCN1CCCCC1`, the activation was -0.32%.
Regarding `COc1cc(OC)cc(/C(N)=N/O)c1`, the activation is 0.62%.
Turning to `COc1ccc(NS(=O)(=O)c2ccc(Oc3c(C#N)cccc3C#N)cc2)cc1`, the activation is 4.31%.
`COc1cc(/C=C(\C#N)c2nc3c(s2)CC(C)CC3)ccc1O` (stereo unspecified): the activation is 12.4% (active).
Then `O=C(CCc1ccccc1)Nc1ncc([N+](=O)[O-])s1`, with 8.03%; and `Cc1ccccc1-n1nc(C)c2c1N=C1C(Cl)=CC(Cl)=CN1C2c1ccc(C(=O)O)cc1` (stereo unspecified), with 0.62%; and `O=[N+]([O-])c1cc(S(=O)(=O)Nc2cccc(Cl)c2)ccc1N=Nc1c(O)[nH]c2ccccc12`, with 0.58%.
As for `CCN(C(=O)Cc1nc(N)n[nH]1)C1(C(=O)Nc2ccccc2)CCCCC1`, the activation is -0.28%.
Then `Cc1ccc(OCC(=O)Nc2ccccc2Sc2ccc(Cl)cc2)c([N+](=O)[O-])n1`, with 0.1%; and `CC(C)(C)OC(=O)N1CCC(NC(=O)c2[nH]cnc2C(=O)N[C@@H](Cc2ccccc2)C(=O)OCc2ccccc2)CC1`, with 0.25%.
For the compound `COc1cc(NC(=O)c2ccccc2NS(=O)(=O)c2ccc(Cl)s2)cc(OC)c1`, the activation was 12.1% (active).
Regarding `Cc1nn(-c2cc(Cl)ccc2N)c(=O)c2ccccc12`, the activation was 0.26%.
Consider `COCCNc1cc(NCCOC)c([N+](=O)[O-])cc1[N+](=O)[O-]`, for which the activation is 0.69%.
For `O=C(Nc1ccc(S(=O)(=O)Nc2nccs2)cc1)c1cc(-c2ccncc2)nc2ccccc12`, the activation was 0.93%.
Then `CCN(CC)S(=O)(=O)c1ccc2c3c(cccc13)C(=O)S2`, with 12.9% (active); and `COCCNC(=O)C(OC(=O)c1cccs1)c1ccc(F)cc1` (stereo unspecified), with 0.35%; and `O=c1[nH]c2c(c(=O)n1Cc1ccccc1)CCC2`, with 0.43%.
On to `CC1=CC(C)(C)N(C(=O)CSc2nnc(-c3ccccc3)o2)c2ccc(C)cc21`, for which the activation was 23.2% (active).
Then `CN1CCN(/N=C/c2ccc(-c3ccc([N+](=O)[O-])cc3)o2)CC1`, with 4.1%; and `O=C(NNC(=S)NCc1ccco1)C(c1ccccc1)c1ccccc1`, with 0.93%.
Consider `COc1ccc(/C=N/NC(=O)C(C)N(c2ccc(OC)cc2)S(C)(=O)=O)cc1` (stereo unspecified), for which the activation is 0.53%.
For `O=S(=O)(Nc1ccccc1N1CCOCC1)c1ccc(Cl)s1`, the activation was 98.9% (active).
Then `C=C(C)Cn1c(C)cc(C)c(S(=O)(=O)c2ccccc2C)c1=O`, with 42% (active); and `Cc1cc(C)nc(/N=C2\NC(=O)CC(C(=O)O)N2c2ccc(Cl)cc2Cl)n1` (stereo unspecified), with 0.53%.
In the case of `CCOc1ccc(Br)cc1S(=O)(=O)Nc1ccc(C(=O)OC(C)C(=O)N(C)c2ccccc2)cc1` (stereo unspecified), the activation was 0.82%.
Consider `Cc1ccc(F)cc1NC(=O)N1CCCN(c2ccc(C(F)(F)F)cn2)CC1`, for which the activation was 2.2%.
As to `Cc1cccc(NC(=O)CN2C(=O)c3ccccc3C2=O)c1C`, the activation was 1.15%.
With `CCc1c(C)nc2c(-c3ccccc3)c(C)nn2c1Nc1ccc(NC(C)=O)cc1`, the activation was -0.72%.
Then `O=C(NCCN1CCOCC1)c1ccc2c(c1)N(Cc1ccc(Cl)cc1)CCS2`, with 0.23%; and `CCCCN(CCCC)CC(O)Cn1c2ccccc2c(=O)c2ccccc21` (stereo unspecified), with 0.31%.
As to `COc1cc(N/C=C2\CC(=O)NC(C)=C2C#N)cc(OC)c1OC`, the activation was 0.7%.
In the case of `CCC(C(=O)Nc1ccc(C(C)C)cc1)c1ccccc1` (stereo unspecified), the activation was 15.7% (active).
With `CC(C)C(=O)Nc1cccc(NC(=S)NC(=O)C(c2ccccc2)c2ccccc2)c1`, the activation was 1.07%.
Then `CC(C)n1c(CN2CCN(Cc3ccccc3)CC2)nc2ccccc21`, with 0.13%.
In the case of `NC(=O)c1ccc(NC(=O)COC(=O)c2c3c(nc4ccccc24)/C(=C\c2ccc4c(c2)OCO4)CCC3)cc1`, the activation was 29.2% (active).
`COc1ccc(Cl)cc1N(CC(=O)N1CCCCC1)S(C)(=O)=O`: the activation is 56.7% (active).
As for `CCCCCCCCCCOC(=O)C[N+](C)(C)CC1CCCCC1O` (stereo unspecified), the activation was -0.99%.
Turning to `Cc1ccc(C(NC(=O)N2CCCC2)C(Cl)(Cl)Cl)cc1F` (stereo unspecified), the activation is -0.15%.
Then `COc1ccc(N(CCC#N)S(=O)(=O)c2ccc(Cl)cc2)cc1`, with 11.9% (active).
